2 molecules from ChEMBL document CHEMBL2390926, “Identification of novel FLT3 kinase inhibitors” (Eur J Med Chem, 2013) can be followed below.

The structures appear in SMILES notation. Activity calls are given as the source filed them. The rule behind the calls is not given here.

Common to all, as to format: cell-based
Conditions in all cases: BaF3

Experiment [1] concerns the target T1, Megakaryocyte-associated tyrosine-protein kinase (Homo sapiens) (UniProt P42679).
T1 sequence (whole entry): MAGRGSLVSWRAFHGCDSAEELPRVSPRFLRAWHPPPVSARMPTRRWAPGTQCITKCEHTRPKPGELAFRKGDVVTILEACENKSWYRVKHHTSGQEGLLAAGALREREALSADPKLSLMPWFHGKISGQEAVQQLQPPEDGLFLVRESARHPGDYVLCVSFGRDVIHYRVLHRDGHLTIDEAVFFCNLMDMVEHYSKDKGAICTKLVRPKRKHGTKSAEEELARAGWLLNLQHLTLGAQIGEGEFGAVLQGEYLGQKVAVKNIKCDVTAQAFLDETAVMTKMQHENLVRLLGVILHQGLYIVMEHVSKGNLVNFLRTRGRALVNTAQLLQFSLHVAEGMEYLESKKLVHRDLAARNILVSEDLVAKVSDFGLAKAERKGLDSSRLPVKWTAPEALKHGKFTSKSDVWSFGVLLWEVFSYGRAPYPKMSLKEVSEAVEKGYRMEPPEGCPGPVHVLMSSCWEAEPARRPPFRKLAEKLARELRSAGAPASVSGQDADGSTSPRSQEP
Put plainly: Inhibition of MATK1 (unknown origin) transfected in mouse Ba/F3 cells at 5 uM after 24 hrs.

Experiment [2] addresses T2, Tyrosine-protein kinase Mer (Homo sapiens) (UniProt Q12866).
T2 sequence (whole entry): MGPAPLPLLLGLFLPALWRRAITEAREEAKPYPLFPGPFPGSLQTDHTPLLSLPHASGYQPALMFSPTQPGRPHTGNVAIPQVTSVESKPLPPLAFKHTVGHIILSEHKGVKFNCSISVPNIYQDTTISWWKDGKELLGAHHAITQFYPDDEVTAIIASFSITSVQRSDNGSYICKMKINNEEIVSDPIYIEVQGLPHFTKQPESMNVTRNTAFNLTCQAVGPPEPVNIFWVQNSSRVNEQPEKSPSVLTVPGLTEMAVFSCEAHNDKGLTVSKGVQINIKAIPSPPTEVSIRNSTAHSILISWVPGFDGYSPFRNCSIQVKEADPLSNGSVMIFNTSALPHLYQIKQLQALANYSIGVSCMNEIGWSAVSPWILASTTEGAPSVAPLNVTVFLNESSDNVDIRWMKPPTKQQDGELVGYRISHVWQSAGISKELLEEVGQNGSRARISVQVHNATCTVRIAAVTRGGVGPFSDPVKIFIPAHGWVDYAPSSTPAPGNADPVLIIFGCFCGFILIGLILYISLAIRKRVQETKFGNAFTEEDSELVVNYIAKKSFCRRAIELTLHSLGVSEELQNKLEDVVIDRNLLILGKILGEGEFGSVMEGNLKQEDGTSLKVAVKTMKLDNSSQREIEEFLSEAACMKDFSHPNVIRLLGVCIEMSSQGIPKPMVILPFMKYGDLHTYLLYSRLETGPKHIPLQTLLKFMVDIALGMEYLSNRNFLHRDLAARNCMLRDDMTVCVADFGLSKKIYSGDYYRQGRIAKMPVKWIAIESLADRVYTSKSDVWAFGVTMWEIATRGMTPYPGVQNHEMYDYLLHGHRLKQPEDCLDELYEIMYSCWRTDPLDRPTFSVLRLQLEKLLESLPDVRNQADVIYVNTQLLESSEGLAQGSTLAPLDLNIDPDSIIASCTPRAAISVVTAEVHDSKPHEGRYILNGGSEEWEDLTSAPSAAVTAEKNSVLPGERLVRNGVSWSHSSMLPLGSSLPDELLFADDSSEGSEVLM
The experiment is described as follows: Inhibition of MERTK (unknown origin) transfected in mouse Ba/F3 cells at 5 uM after 24 hrs.

Experiment [3] deals with T3, Ephrin type-A receptor 8 (Homo sapiens) (UniProt P29322).
T3 sequence (whole entry): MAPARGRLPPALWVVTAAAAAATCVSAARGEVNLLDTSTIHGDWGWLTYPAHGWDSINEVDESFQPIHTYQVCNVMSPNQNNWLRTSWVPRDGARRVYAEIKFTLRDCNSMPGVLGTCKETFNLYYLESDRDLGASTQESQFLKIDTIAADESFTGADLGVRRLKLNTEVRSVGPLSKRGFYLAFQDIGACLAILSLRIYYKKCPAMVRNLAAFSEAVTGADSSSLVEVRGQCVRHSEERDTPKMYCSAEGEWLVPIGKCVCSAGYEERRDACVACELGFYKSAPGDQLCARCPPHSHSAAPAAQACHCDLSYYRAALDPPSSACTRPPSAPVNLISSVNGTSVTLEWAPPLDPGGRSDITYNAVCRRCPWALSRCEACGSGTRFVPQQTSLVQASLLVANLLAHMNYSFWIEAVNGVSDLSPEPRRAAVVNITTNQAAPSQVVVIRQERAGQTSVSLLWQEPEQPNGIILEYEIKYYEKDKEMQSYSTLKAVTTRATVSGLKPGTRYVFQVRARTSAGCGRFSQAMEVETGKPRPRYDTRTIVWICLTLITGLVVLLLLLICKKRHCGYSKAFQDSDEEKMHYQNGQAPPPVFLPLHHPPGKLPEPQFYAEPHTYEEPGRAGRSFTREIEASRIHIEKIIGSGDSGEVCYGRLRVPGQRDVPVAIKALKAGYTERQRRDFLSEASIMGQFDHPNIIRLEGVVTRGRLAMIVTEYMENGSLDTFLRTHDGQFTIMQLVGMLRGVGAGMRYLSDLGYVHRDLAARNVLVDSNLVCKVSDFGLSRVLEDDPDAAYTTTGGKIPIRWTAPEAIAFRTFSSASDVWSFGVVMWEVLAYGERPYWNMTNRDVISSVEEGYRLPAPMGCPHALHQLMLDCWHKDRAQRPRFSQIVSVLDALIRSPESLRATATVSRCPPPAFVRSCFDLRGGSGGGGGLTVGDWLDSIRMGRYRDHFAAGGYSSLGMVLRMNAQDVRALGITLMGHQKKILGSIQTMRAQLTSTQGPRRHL
Put plainly: Inhibition of EPHA8 (unknown origin) transfected in mouse Ba/F3 cells at 5 uM after 24 hrs. Put shortly:
(§1)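 Kinase specificity panel: each Ba/F3 line transformed with one of 24 tyrosine kinases depends on that kinase to grow. Cells were given compound at 1 or 5 µM for 24 h, with DMSO as comparator. Percentage growth was read by ATP-lite luminescence and reported as mean ± SEM.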

Experiment [4] has as its target Receptor tyrosine-protein kinase erbB-2 (Homo sapiens) (UniProt P04626). Put plainly: Inhibition of ERBB2 (unknown origin) transfected in mouse Ba/F3 cells at 5 uM after 24 hrs. In outline: as §1
Experiment [5] concerns the target Insulin-like growth factor 1 receptor (Homo sapiens) (UniProt P08069). Put plainly: Inhibition of IGF1R (unknown origin) transfected in mouse Ba/F3 cells at 5 uM after 24 hrs. In outline:
as §1

For experiment [6], the target named is Proto-oncogene tyrosine-protein kinase ROS (Homo sapiens) (UniProt P08922). The experiment is described as follows: Inhibition of ROS1 (unknown origin) transfected in mouse Ba/F3 cells at 5 uM after 24 hrs.
Chain of Proto-oncogene tyrosine-protein kinase ROS (Homo sapiens) (P08922 whole entry): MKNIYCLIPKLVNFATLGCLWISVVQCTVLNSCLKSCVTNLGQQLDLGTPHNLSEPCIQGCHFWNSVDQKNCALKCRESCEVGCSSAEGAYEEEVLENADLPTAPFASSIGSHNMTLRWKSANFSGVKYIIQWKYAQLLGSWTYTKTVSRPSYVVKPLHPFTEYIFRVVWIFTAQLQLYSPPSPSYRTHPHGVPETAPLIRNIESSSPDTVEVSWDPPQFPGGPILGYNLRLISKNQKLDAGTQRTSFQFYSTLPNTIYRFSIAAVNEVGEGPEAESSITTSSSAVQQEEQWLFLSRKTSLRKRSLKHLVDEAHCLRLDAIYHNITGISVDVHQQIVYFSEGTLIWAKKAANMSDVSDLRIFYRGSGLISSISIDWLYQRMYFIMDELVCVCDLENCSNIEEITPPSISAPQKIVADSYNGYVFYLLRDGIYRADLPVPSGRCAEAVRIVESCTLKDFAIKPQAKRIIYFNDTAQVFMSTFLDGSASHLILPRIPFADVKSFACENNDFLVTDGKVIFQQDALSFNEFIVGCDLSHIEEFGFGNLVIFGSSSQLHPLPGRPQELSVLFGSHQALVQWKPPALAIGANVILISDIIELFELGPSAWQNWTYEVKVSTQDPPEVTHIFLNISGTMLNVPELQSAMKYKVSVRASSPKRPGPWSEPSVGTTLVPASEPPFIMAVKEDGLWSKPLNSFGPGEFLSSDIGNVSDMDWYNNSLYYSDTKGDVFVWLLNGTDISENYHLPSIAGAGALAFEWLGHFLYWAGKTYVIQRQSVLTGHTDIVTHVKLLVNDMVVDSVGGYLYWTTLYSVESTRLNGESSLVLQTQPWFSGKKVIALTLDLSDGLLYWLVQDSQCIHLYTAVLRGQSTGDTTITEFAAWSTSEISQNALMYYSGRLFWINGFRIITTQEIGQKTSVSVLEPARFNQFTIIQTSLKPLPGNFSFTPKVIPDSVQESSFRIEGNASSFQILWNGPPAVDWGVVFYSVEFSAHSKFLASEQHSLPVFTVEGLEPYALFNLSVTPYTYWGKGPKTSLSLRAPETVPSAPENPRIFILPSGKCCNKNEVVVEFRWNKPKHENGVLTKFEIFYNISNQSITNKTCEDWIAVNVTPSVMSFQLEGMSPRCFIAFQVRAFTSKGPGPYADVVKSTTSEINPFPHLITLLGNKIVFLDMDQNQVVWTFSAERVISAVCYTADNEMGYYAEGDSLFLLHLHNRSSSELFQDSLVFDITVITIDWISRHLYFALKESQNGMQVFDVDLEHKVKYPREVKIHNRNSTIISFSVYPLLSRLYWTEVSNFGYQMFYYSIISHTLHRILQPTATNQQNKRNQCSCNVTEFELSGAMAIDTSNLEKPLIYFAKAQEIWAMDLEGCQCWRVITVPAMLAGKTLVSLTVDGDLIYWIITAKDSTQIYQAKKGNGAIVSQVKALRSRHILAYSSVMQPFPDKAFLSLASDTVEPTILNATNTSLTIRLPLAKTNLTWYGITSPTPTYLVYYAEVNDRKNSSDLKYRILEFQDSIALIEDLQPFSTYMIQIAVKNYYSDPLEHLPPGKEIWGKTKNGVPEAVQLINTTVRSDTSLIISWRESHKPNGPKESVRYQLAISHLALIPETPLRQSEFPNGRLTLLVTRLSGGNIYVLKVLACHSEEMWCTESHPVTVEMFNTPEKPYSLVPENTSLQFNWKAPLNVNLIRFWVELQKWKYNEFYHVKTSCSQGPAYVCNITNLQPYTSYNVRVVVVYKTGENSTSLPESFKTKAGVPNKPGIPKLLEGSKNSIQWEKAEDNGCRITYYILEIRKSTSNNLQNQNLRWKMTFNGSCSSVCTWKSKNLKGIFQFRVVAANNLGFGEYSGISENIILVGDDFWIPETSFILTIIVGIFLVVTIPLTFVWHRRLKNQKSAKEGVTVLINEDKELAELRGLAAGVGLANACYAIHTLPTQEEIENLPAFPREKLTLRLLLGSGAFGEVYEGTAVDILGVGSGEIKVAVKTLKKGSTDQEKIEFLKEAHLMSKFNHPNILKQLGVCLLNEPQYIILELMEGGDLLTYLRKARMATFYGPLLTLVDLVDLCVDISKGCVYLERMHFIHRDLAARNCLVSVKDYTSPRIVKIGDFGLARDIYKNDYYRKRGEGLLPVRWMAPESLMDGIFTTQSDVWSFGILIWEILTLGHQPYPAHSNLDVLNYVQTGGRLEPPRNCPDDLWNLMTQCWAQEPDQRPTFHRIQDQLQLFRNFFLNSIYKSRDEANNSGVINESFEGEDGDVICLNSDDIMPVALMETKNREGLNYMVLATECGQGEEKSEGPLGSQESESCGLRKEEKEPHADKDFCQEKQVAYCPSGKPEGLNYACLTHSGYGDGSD
Experiment [7] has as its target NT-3 growth factor receptor (Homo sapiens) (UniProt Q16288). Put plainly: Inhibition of NTRK3 (unknown origin) transfected in mouse Ba/F3 cells at 5 uM after 24 hrs.

Chain of NT-3 growth factor receptor (Homo sapiens) (Q16288 32-839 limits assumed): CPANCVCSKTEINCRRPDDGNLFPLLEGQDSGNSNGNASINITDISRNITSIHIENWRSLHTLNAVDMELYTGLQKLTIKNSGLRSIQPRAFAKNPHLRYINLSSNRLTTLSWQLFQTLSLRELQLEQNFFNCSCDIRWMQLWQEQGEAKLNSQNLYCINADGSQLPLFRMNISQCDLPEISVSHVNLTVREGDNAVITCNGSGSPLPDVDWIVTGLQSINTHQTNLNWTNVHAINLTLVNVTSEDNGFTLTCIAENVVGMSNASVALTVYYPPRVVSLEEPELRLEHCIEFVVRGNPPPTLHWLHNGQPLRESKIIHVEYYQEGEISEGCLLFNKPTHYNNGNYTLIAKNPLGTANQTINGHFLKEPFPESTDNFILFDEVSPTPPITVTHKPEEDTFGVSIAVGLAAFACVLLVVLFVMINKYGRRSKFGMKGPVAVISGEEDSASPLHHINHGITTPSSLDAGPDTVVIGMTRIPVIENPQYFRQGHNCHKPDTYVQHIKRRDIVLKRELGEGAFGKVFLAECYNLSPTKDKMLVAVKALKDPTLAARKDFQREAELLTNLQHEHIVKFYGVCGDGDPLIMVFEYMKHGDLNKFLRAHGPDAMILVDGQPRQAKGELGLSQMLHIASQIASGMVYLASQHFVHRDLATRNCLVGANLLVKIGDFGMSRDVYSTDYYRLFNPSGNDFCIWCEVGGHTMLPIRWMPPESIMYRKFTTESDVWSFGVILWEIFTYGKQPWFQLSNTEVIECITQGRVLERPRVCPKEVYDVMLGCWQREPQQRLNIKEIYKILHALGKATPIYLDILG
Chain of Receptor tyrosine-protein kinase erbB-2 (Homo sapiens) (P04626 whole entry): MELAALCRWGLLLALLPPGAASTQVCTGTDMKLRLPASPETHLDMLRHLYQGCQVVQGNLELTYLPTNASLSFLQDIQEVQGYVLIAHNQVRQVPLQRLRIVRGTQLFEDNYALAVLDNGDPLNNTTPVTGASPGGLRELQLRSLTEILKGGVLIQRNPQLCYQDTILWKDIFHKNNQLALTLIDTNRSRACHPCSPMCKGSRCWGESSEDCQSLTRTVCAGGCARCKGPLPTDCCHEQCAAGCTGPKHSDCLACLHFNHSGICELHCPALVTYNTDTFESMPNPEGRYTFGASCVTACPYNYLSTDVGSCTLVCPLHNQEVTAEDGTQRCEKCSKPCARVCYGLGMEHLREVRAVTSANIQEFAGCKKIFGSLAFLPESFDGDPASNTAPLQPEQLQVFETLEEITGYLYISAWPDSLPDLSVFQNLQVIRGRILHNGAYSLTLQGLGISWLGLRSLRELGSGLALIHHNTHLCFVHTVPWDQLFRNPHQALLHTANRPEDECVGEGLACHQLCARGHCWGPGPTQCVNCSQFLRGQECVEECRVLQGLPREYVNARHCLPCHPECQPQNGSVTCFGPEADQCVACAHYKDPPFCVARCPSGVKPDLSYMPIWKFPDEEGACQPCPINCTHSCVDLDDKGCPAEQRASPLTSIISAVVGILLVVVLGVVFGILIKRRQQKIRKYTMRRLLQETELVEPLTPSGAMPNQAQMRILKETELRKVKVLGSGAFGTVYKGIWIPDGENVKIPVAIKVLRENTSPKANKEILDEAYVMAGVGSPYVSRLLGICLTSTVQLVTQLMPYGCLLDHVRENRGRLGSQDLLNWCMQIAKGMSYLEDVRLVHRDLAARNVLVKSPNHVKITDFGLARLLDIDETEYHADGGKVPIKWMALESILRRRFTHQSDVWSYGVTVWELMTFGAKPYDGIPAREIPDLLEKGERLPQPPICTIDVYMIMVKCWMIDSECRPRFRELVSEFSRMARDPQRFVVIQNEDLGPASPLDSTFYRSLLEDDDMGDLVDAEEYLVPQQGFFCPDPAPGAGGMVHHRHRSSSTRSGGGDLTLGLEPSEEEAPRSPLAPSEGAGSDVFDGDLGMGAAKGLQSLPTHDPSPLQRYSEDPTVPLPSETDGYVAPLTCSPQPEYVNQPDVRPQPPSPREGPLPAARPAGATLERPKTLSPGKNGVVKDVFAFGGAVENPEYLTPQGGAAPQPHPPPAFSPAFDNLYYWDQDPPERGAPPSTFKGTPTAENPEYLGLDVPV

With `Cc1ccc(-n2cnc3cc(Nc4nnc(C)c5ccccc45)ccc32)cc1`, the inhibition result in experiment [1], in experiment [2], in experiment [3], in experiment [4], in experiment [5] and in experiment [6] was “inactive” in each case. Further, in experiment [7], the inhibition result was “inactive”.

`Fc1ccc(-c2n[nH]cc2-c2ccncc2)cc1Cl`: the inhibition entry in experiment [1], in experiment [2], in experiment [4], in experiment [5] and in experiment [7] was “inactive” throughout. The inhibition entry in experiment [3] and in experiment [6] was “Active” throughout.
